Shown are actives, neighbours in structure and some others; about 2.1% of the full set was active somewhere.
L929 necroptosis: L929 zVAD cell death inhibition. L929 zVAD necroptosis rescue, ATP luminescence, 24 h; with zVAD 60 µM. actives 0.38% (n = 220,000). AID 1377. viability rescue, % at 10 µM;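 active means activation, scaled between plate controls, above about 75%, limit read from the data; inactive means activation under that limit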;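 further: 0% = zVAD with DMSO and 100% = DMSO alone without zVAD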
Runt-SMMHC FRET: Runt domain-CBFb-SMMHC interaction inhibition; Q01196+Q13951; Cerulean-Runt/Venus-CBFb-SMMHC FRET ratio 530/480, 1 h; inhibition, % at 20 µM; actives 0.74% (n = 220,000); AID 1434;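 active means mean inhibition across duplicate retests at 20 µM reaching about 50%, limit read from the data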;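 further: 0% = DMSO wells and 100% = wells with excess untagged CBFb-SMMHC; inhibitors lower the FRET ratio by blocking Runt binding to CBFb-SMMHC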
TNF necrop inh: TNF-alpha cell death inhibition in Jurkat FADD-/- cells; activation (protection from cell death), % at 10 µM; Jurkat FADD-/- TNF necroptosis rescue, ATP luminescence, 24 h; 0 = TNF only, 100 = no-TNF cells; actives 0.068% (n = 220,000); AID 463075;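 active means activation, meaning protection from cell death, of at least 50% relative to plate controls; inactive means activation below 50%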;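 further: necroptosis triggered by 40 ng/mL TNF-alpha added together with compound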
Runt-CBFb FRET: blocks binding of human RUNX1 Runt domain to CBFb; AID 1496; Cerulean-Runt/Venus-CBFb FRET ratio 530/480, 1 h; Q01196+Q13951; actives 0.46% (n = 220,000); inhibition, % at 20 µM;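 active means inhibition over about 50% at 20 µM in the single-dose screen, limit read from the data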;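 further: 0% = DMSO wells and 100% = excess unlabeled CBFb competitor control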
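Buffer or medium: Tris pH 7.5 buffer with BSA. Assay system: Cerulean-labeled Runt domain protein. Amount: each fluorescent fusion protein 100 nM. Read-out basis: loss of energy transfer signal. Incubation: 1 h compound exposure, room temperature. Probe or stimulus: Venus-CBFb binding partner, 100 nM. Detection: FRET, excitation 422 nm, emission at 530 and 480 nm.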
RanGTP-Imp inh: disruptors of Ran-importin-beta complex formation – biochemical, FRET, CFP-Ran, YFP-importin-beta, homogeneous, primary screen. cell-free CFP-Ran/YFP-importin-beta FRET ratio. inhibition, % (test concentration not listed). actives 1.1% (n = 300,000). AID 2216;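 active means more than half of the replicate wells show a fall in the fluorescence ratio signal beyond about 16%, limit read from the data, passing the limit was not always enough; inconclusive means exactly half of the replicate wells pass the set limit; inactive means fewer than half of replicates pass the limit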;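 further: 0% = DMSO wells and 100% = Ran loaded with GDP instead of GTP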
Hck Nef HTS: blocks Nef-activated human Hck kinase; P08631; Recombinant Hck-YEEI plus Nef, Z-Lyte FRET kinase assay; inhibition, % at 20 µM; actives 0.68% (n = 220,000); AID 463187;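 active means Hck-Nef kinase inhibition above about 50%, limit read from the data; inactive means inhibition below that limit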;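 further: 0% = DMSO with Hck plus Nef and 100% = Hck alone without Nef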
Target sequence (P08631 whole entry, looked up): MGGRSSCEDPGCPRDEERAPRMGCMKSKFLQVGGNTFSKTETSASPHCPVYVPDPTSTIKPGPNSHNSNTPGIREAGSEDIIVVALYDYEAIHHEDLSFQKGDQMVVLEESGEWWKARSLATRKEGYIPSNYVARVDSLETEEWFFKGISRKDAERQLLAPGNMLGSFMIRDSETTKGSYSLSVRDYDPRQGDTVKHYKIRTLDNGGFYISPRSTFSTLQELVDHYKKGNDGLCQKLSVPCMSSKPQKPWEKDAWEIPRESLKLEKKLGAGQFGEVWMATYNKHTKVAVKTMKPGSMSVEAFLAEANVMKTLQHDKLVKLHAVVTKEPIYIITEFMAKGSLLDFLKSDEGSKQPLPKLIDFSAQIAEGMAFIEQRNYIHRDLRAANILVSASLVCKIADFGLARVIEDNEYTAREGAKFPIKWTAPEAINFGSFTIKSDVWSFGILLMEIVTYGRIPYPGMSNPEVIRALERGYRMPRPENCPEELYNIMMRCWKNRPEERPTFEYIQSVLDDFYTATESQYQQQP
Hck-Nef confirm: confirmation of Hck-Nef kinase inhibitors; shares compounds with Hck Nef HTS; Recombinant Hck-YEEI:Nef, Z-Lyte FRET kinase assay; calls only at 10 µM; actives 28% (n = 1,300); AID 463188;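 active means average inhibition of at least 50%, with Z-scores no higher than 3 in both the phospho-tyrosine peptide and fluorescence counterscreens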
Numbers without * were called inactive; i = inactive; ? = inconclusive; / = no result given; + = active, no number.

SMILES	L929 necroptosis	Runt-SMMHC FRET	TNF necrop inh	Runt-CBFb FRET	RanGTP-Imp inh	Hck Nef HTS	Hck-Nef confirm
CCOC(=O)c1nsnc1NCCCl	7	-4	0	-2	-3	22	/
COc1ccc(N2C(=O)/C(=C/C=C/c3ccccc3[N+](=O)[O-])C(=O)NC2=S)cc1	1	-6	-3	12	-2	63*	+
Nc1cc2nc3ccccc3nc2cc1N	1	-372	-4	18	-2	57*	i
Nc1c(C(=O)NCc2ccco2)c2nc3ccccc3nc2n1Cc1ccc(F)cc1	0	74*	-6	16	43*	57*	i
O=C1NC(=O)N(c2ccccc2)C(=O)/C1=C/c1ccoc1	0	-144	0	-49	/	18	/
CN1C(=O)C(=Cc2c(OCc3cnc(Cl)s3)ccc3ccccc23)C(=O)N(C)C1=O	2	-8	2	-1	5	31	/
COC(=O)C1=C(c2cccc(OC)c2OC)C[C@@H]2CC[C@H]1N2C(=O)NCc1ccco1	/	/	/	/	6	/	/
Cc1cccc(N=Cc2c(O)n(C)c(=O)n(C)c2=O)c1	/	/	/	/	-4	/	/
Cc1ccsc1C(=O)C1CCCN(Cc2c(C)nn(C(C)C)c2C)C1 (configuration not stated)	-1	-5	0	0	1	-7	/
O=C1NC(=O)N(c2ccccc2)C(=O)/C1=C/c1coc2ccc(O)cc2c1=O	0	-14	-4	5	0	87*	+
C=CCN1C(=O)NC(=O)/C(=C\c2ccc(-c3ccccc3[N+](=O)[O-])o2)C1=O	17	23	-2	-1	-1	70*	+
O=C1NC(=O)N(CCc2ccc(F)cc2)C(=O)/C1=C/c1cccs1	0	19	-3	/	?	149*	+
COCCCn1c(N)c(C(=O)NCCC(C)C)c2nc3ccccc3nc21	3	88	-17	17	103*	50*	i
O=C(COc1ccc(Cl)cc1)N1CCN(C2CCCC2)CC1	/	/	/	/	3	/	/
CCCCn1c(=O)c(C(=O)Nc2nc3ccccc3[nH]2)c(O)c2ccccc21	/	-2	/	-2	/	/	/
CCCn1c(C(=O)c2ccccc2)nc2ccccc21	1	-2	0	0	-4	29	/
O=C1NC(=O)N(CCc2ccc(F)cc2)C(=O)/C1=C/c1ccco1	1	6	0	/	-5	167*	+
Nc1ncnc2c1ccn2[C@@H]1O[C@H](CO)[C@@H](O)[C@H]1O	/	/	/	/	4	/	/
CCOP(=O)(OCC)/C(C#N)=C/c1ccoc1	1	-2	-1	2	?	7	/
Cc1cccc(N2C(=O)NC(=O)/C(=C/c3ccc(-c4ccc(C(=O)O)c(Cl)c4)o3)C2=O)c1	9	17	0	16	1	59*	i
CCCNC(=O)N1[C@H]2CC[C@@H]1C(C(=O)OC)=C(c1cc3ccccc3o1)C2	/	/	/	/	3	/	/
CCCCCCn1c(N)c(C(=O)NCCN2CCOCC2)c2nc3ccccc3nc21	1	62*	-11	28	70*	65*	i
COc1ccc(N2C(=O)NC(=O)/C(=C\c3ccc([N+](=O)[O-])s3)C2=O)cc1	-1	-3	-7	20	-3	64*	i
CN1C(=O)N(C)C(=O)C2(Cc3cc(NC(=O)c4ccc(F)cc4)ccc3N3CCCC32)C1=O (configuration not stated)	/	/	/	/	-6	/	/
CN(C)C=C1C(=O)N(C2CCCCC2)C(=O)N(C2CCCCC2)C1=O	0	-6	-6	-4	-2	4	/
SMILES	L929 necroptosis	Runt-SMMHC FRET	TNF necrop inh	Runt-CBFb FRET	RanGTP-Imp inh	Hck Nef HTS	Hck-Nef confirm
COCC(C)OC(=O)c1c(N)n(Cc2ccco2)c2nc3ccccc3nc12 (configuration not stated)	1	74	-1	/	10	32	/
CCc1nnc(NS(=O)(=O)c2ccc(N=Cc3c(O)n(-c4ccc(Cl)cc4)c(=O)[nH]c3=O)cc2)s1	0	-56	0	-10	-1	56*	i
O=C1NC(=O)N(c2ccc(Cl)cc2)C(=O)/C1=C/c1coc2ccc(O)cc2c1=O	0	-14	-5	6	5	75*	+
CC(C)OCCCNC(=O)c1c(N)n(CC2CCCO2)c2nc3ccccc3nc12 (configuration not stated)	0	62*	0	74*	103*	52*	/
CCCNC(=O)c1c(N)n(CC2CCCO2)c2nc3ccccc3nc12 (configuration not stated)	0	78*	-7	4	-3	57*	/
O=P(NCc1ccccc1)(Oc1ccccc1)Oc1ccccc1	0	2	2	0	1	2	/
CC[C@H]1CC2CN3CCc4c([nH]c5cc(OC)ccc45)[C@](C(=O)OC)(C2)[C@H]13	/	/	/	/	4	/	/
Cc1ccc(N2C(=O)NC(=O)C3(Cc4ccccc4N4CCCC43)C2=O)cc1 (configuration not stated)	0	-4	-2	2	20*	7	/
Cc1cc(=O)oc2cc3c(cc12)CCCN3	/	/	/	/	84*	/	/
CC(C)(C)C(=O)Nc1ccc(S(=O)(=O)N2CC3CC(C2)c2cccc(=O)n2C3)cc1 (configuration not stated)	/	/	/	/	-2	/	/
CCC(=NCC1CCCO1)c1c(O)n(-c2ccc(OC)cc2)c(=O)[nH]c1=O (configuration not stated)	0	1	1	-1	-2	10	/
COc1ccc(/C=C2/C(=O)N(Cc3ccco3)C(=O)N(C(C)C)C2=O)cc1	0	0	1	17	/	95*	i
O=C1NC(=S)NC(=O)C1=Cc1ccc2c(c1)CCN2CCCCl	0	12	-3	12	-2	79*	+
Cc1cc(OCC(=O)N2CCC(C(=O)O)CC2)c2c3c(c(=O)oc2c1)CCC3	/	/	/	/	0	/	/
CNS(=O)(=O)c1ccc(N=Cc2c(O)n(-c3ccc(C)cc3)c(=O)[nH]c2=O)cc1	-1	-1	5	-1	1	17	/
O=C1NC(=O)N(Cc2ccco2)C(=O)/C1=C/c1ccc(-c2cccc([N+](=O)[O-])c2)o1	0	32	0	35	/	52*	+
O=C(O)CCn1cc(C=C2C(=O)NC(=S)NC2=O)c(-c2ccccc2)n1	0	33	0	26	6	90*	i
Cc1ccc(N2C(=O)NC(=O)/C(=C\c3ccc(N4CCOCC4)cc3)C2=O)cc1	0	-26	2	-5	-1	5	/
NC(=S)c1cn(C2OC(CO)C(O)C2O)c2ncnc(N)c12 (configuration not stated)	62	12	-32	35	11	95*	+
